Columns and labels:
[1] = Partition coefficient (logP); type: physicochemical; conditions: octanol/water
Summary of the method: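 Crude octanol/water log P calculated from tabulated fragmentation constants; for one hydroxy analogue also determined experimentally.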

[2] = test system: Mus musculus; assay: Convulsant effects in mice treated with PTZ (40 mg/kg) dose; type: functional
[3] = molecular target: GABA-A receptor; anion channel; assay: In vitro potency measured against [3H]diazepam at the benzodiazepine receptor in rat
Summary of the method: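 Male Sprague-Dawley rats (175-250 g); cerebral cortex homogenized in 50 mM Tris-HCl pH 7.4 and washed by repeated centrifugation at 2000g. Membranes incubated with 2 nM [3H]diazepam for 60-90 min at 0-4 °C, then filtered. Nonspecific binding defined with 10 µM flunitrazepam. Six or more concentrations; IC50 from Hill plots; mean of at least three determinations.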

[4] = test system: Mus musculus; assay: Antagonism of Diazepam (2.5 mg/kg) anticonvulsant effects in mice treated with PTZ (80 mg/kg); type: functional
Summary of the method: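 Male NIH mice in groups of 10 received graded ip doses in Emulphor/saline 1:9, or vehicle. Diazepam 2.5 mg/kg ip followed 15 min later, then PTZ 80 mg/kg 15 min after that. ED50 is the dose antagonizing diazepam's protection against tonic/clonic convulsions in 50% of mice. Highest dose tested was 30 or 40 mg/kg.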

[5] = molecular target: GABA-A receptor; anion channel; assay: In vitro inhibition of [3H]flunitrazepam binding to rat GABA-A Benzodiazepine receptor; type: protein-complex assay

| SMILES | IC50 [3] [nM] | also measured |
| --- | --- | --- |
| Clc1ccc2c(c1)[nH]c1c2ncc2[nH]c3ccccc3c21 | – | logP [1]: 4.58; ED50 [2]: > 30 mg/kg |
| Brc1cccc2c1[nH]c1c3c4ccccc4nc-3c[nH]c12 | 28 | – |
| Cc1cccc2c1[nH]c1c3c4ccccc4nc-3c[nH]c12 | 83 | – |
| O=[N+]([O-])c1ccc2[nH]c3c[nH]c4c5cc(Cl)ccc5nc-4c3c2c1 | 1190 | – |
| c1ccc(COc2ccc3[nH]c4c5c6ccccc6nc-5c[nH]c4c3c2)cc1 | 1600 | – |
| Brc1ccc2[nH]c3cnc4c5ccccc5[nH]c4c3c2c1 | 6 | – |
| c1ccc2c(c1)[nH]c1c2ncc2[nH]c3ccccc3c21 | – | logP [1]: 3.87 |
| Brc1ccc2[nH]c3c4c5ccccc5nc-4c[nH]c3c2c1 | 750 | – |
| Brc1ccc2c(c1)[nH]c1c3c4ccccc4nc-3c[nH]c12 | 19 | logP [1]: 4.73; ED50 [4]: > 40 mg/kg; ED50 [2]: > 40 mg/kg |
| Fc1ccc2c(c1)[nH]c1c3c4ccccc4nc-3c[nH]c12 | – | logP [1]: 4.01; ED50 [4]: > 30 mg/kg; ED50 [2]: > 30 mg/kg |
| Cn1c2ccccc2c2c3nc4ccccc4c-3[nH]cc21 | 1140 | – |
| COc1cccc2[nH]c3c4c5ccccc5nc-4c[nH]c3c12 | 250 | – |
| Cn1c2ccccc2c2[nH]cc3nc4ccccc4c-3c21 | 157 | – |
| c1ccc(COc2ccc3c(c2)[nH]c2c3ncc3[nH]c4ccccc4c32)cc1 | > 4000 | – |
| Oc1ccc2[nH]c3c4c5ccccc5nc-4c[nH]c3c2c1 | 114 | ED50 [4]: > 40 mg/kg; ED50 [2]: > 40 mg/kg |
| COc1ccc2c(c1)[nH]c1c3c4ccccc4nc-3c[nH]c12.Cl | 8 | logP [1]: 4.04; ED50 [4]: 3.9 mg/kg; ED50 [2]: 7 mg/kg |
| O=[N+]([O-])c1ccc2[nH]c3c[nH]c4c5ccccc5nc-4c3c2c1 | 4 | – |

| SMILES | IC50 [3] [nM] | also measured |
| --- | --- | --- |
| CC(C)(C)C(=O)Oc1ccc2c(c1)[nH]c1c3c4ccccc4nc-3c[nH]c12 | – | IC50 [5]: 200 nM; ED50 [2]: 17.5 mg/kg |
| Brc1ccc2[nH]c3c(ncc4[nH]c5ccc(Br)cc5c43)c2c1 | > 320 | – |
| Fc1ccc2[nH]c3c4c5ccccc5nc-4c[nH]c3c2c1 | 6 | logP [1]: 4.01; ED50 [2]: > 30 mg/kg |
| O=[N+]([O-])c1ccc2[nH]c3c[nH]c4c5ccc(Cl)cc5nc-4c3c2c1 | 126 | – |
| Nc1ccc2[nH]c3c[nH]c4c5ccccc5nc-4c3c2c1 | 44 | – |
| Clc1ccc2[nH]c3c[nH]c4c5cccc(Cl)c5nc-4c3c2c1 | 310 | – |
| Oc1ccc2c(c1)[nH]c1c3c4ccccc4nc-3c[nH]c12 | 6 | logP [1]: 0.95; ED50 [4]: > 40 mg/kg; ED50 [2]: > 40 mg/kg |
| CCc1nc2c3ccccc3[nH]c2c2c1[nH]c1ccccc12 | 250 | – |
| Oc1cccc2[nH]c3c4c5ccccc5nc-4c[nH]c3c12 | 578 | – |
| Nc1ccc2[nH]c3c[nH]c4c5ccc(Cl)cc5nc-4c3c2c1 | 98 | – |
| O=S(=O)(O)c1ccc2[nH]c3c(ncc4[nH]c5ccc(S(=O)(=O)O)cc5c43)c2c1 | 5000 | – |
| Cc1cccc2[nH]c3c4c5ccccc5nc-4c[nH]c3c12 | > 5000 | – |
| Cc1ccc2c(c1)[nH]c1c3c4ccccc4nc-3c[nH]c12 | 8 | logP [1]: 4.53; ED50 [4]: > 40 mg/kg; ED50 [2]: > 40 mg/kg |
| Cc1ccc2[nH]c3c4c5ccccc5nc-4c[nH]c3c2c1 | 224 | – |
| Nc1ccc2[nH]c3c[nH]c4c5cc(Cl)ccc5nc-4c3c2c1 | > 350 | – |
| c1ccc(COc2cccc3[nH]c4c5c6ccccc6nc-5c[nH]c4c23)cc1 | > 4000 | – |

Reference: ChEMBL document CHEMBL1124900, “Synthesis of substituted 7,12-dihydropyrido[3,2-b:5,4-b']diindoles: rigid planar benzodiazepine receptor ligands with inverse agonist/antagonist properties” (J Med Chem, 1990)
